ARFGAP1 inh – inhibitors of rat ARFGAP1 GAP activity, primary screen, biochemical, fluorescence polarization, GDP tracer | ADP-ribosylation factor GTPase-activating protein 1 (Rattus norvegicus), Q62848 | Arfgap1-stimulated ARF1 GTP hydrolysis, GDP FP detection | inhibition, % at 16.5 µM | 360,000 compounds, 0.26% hits;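 active means inhibition above a per-plate limit, mean inhibition of low control wells plus 3 SD, cut at about 25% in these data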;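 further: 0% = DMSO wells with enzyme and 100% = wells lacking Arfgap1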
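Material: rat Arfgap1 GAP domain (His6, aa 1-136), purified enzyme. Also added: human ARF1(Δ1-17)-GTP substrate. Compound dosing: 16.5 µM single point, 1.26% DMSO. Timing: enzyme reaction 120 min at 25 °C after 20 min preincubation. Signal: GDP detection by fluorescence polarization. Read-out basis: percent inhibition of GAP-stimulated GDP formation, scaled between DMSO and no-Arfgap1 medians.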
MsrA inhibitor – bovine MsrA enzyme inhibitors, primary screen, biochemical, absorbance, HTS. Methionine sulfoxide reductase A (Bos taurus). purified bovine MsrA, absorbance read-out. inhibition, % at 15.5 µM. 360,000 compounds, 0.75% hits. AID 651718, 2012; in the data active means inhibition above about 4.5%;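 further: 0% = vehicle wells with enzyme and 100% = reference inhibitor wells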
NR1D1 modulator – modulators of Rev-erb alpha DNA binding, primary screen, biochemical, FITC-DNA, fluorescence polarization, uHTS; 370,000 compounds, 0.79% hits; AID 1259318, 2017; Rev-erbα–FITC-DNA binding, 90 min; activity, % at 10 µM;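 active means activity above about 14%, limit read from the data; passing the limit was not always enough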;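 further: 0% = DMSO wells with 35 nM protein and 100% = DMSO wells with 750 nM protein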
Target sequence (P20393 whole entry, looked up): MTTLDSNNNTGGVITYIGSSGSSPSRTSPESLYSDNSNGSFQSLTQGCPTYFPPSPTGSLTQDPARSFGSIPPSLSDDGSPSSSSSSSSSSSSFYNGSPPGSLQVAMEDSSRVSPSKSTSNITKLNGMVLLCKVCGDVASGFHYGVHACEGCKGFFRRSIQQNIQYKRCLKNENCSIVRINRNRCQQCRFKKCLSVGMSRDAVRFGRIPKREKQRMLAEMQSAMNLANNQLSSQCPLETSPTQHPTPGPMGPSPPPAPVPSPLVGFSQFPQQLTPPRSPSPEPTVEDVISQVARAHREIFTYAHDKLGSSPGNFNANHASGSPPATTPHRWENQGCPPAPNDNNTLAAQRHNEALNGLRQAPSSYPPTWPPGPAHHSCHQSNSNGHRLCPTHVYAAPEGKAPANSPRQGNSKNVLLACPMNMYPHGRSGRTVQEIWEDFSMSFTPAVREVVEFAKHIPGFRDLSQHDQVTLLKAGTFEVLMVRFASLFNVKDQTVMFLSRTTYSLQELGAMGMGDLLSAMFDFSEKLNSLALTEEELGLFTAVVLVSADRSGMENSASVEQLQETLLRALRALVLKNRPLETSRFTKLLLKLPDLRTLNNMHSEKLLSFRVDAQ
ASAP1 inh – inhibitors of human ASAP1 ArfGAP activity, primary screen, biochemical, fluorescence polarization | ASAP1-stimulated ARF1 GTP hydrolysis, GDP FP detection | inhibition, % at 16.5 µM | 360,000 compounds, 0.19% hits | AID 624377, 2012; in the data active means inhibition above about 25%;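 further: 0% = vehicle with enzyme and substrate and 100% = no enzyme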
bovine MsrA act – bovine MsrA enzyme activators, primary screen, biochemical, absorbance, HTS | Methionine sulfoxide reductase A (Bos taurus) | purified bovine MsrA, absorbance read-out | activation, % at 10.6 µM | 360,000 compounds, 0.3% hits; in the data active means activation above about 7.5%;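 further: 0% = vehicle and 100% = reference activator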
sPLA2-III inh – human group III sPLA2 inhibitors, primary screen, biochemical, QFRET, BODIPY PC-A2 liposome substrate; QFRET BODIPY PC-A2 liposome hydrolysis, fluorescence; 370,000 compounds, 0.56% hits; Group 3 secretory phospholipase A2 (Homo sapiens), Q9NZ20; inhibition, % at 12.2 µM;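 active means inhibition above mean plus 3 SD of compounds lying within the high and low control bounds, cut at about 19% in these data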;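 further: 0% = median of test compound wells and 100% = no enzyme DMSO wells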
NR1D1 mod conf – modulators of Rev-erb alpha DNA binding, confirmation, biochemical, FITC-DNA, fluorescence polarization, single point; 90 min; shares compounds with NR1D1 modulator; activation, % at 25 µM; 3,000 compounds, 61% hits;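 active means activation at or above a set limit, or at least 3 SD above the negative control mean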;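 further: 0% = 35 nM protein with DMSO and 100% = 750 nM protein high control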
RORg DNA counter – modulation of RORgamma DNA binding, dose response, counter-screen for Rev-erb alpha modulator project, biochemical, fluorescence polarization, FITC-DNA | shares compounds with NR1D1 modulator | purified RORgamma protein-FITC-DNA binding | IC50, µM | 910 compounds, 8% hits | AID 1259320, 2017;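 active means Compounds whose fitted half-maximal concentration for disrupting protein-DNA binding is below 10 micromolar; the record names Rev-erb in its text, so the target is in doubt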
* hit, by the source's call; i = inactive; x = no result given; ! = not confirmed by another sample. Compounds with a hit are over-represented: about 2.7% of the library has one in this group of screens.

SMILES	ARFGAP1 inh	MsrA inhibitor	NR1D1 modulator	ASAP1 inh	bovine MsrA act	sPLA2-III inh	NR1D1 mod conf	others
NC(=O)C1CCN(c2nc(-c3ccc(Oc4ccccc4)cc3)cs2)CC1	x	x	2	x	x	4	x
COc1ccccc1-c1nc(SCC(=O)Nc2cc(C)on2)c2c(=O)n(C)c(=O)n(C)c2n1	8	1	72*	-3	-1	5	60*	RORg DNA counter=i
Cc1cccc(C(=O)N/N=C/c2ccc[nH]2)c1	-1	4	-1	-13	-7	-3	x
O=C(c1ccccc1)c1ccc2nc(-c3ccc(NC(=O)c4ccccc4F)cc3)[nH]c2c1	-6	3	6	-2	1	-4	x
CCCn1c(SCN2C(=O)c3ccccc3C2=O)nc2cc(Cl)ccc2c1=O	1	1	39*	-14	-2	9	-40
CN(CCOC(=O)c1cc2ccccc2o1)C1CN(Cc2cn(Cc3ccccc3C(F)(F)F)nn2)S(=O)(=O)C1 (stereo not drawn)	x	x	7	x	x	1	x
CCc1cccc2sc(N3CCN(C(=O)c4ccc([N+](=O)[O-])o4)CC3)nc12	x	x	x	x	2	x	x
CCn1c(SCC(=O)c2c[nH]c3ccccc23)nnc1-c1cccs1	11	-1	102*	-9	1	-10	112*	RORg DNA counter=>40
CS(=O)(=O)NCCNc1ccc(Cl)cc1[N+](=O)[O-]	4	-1	8	5	-2	1	x
O=C(Nc1ccccc1)c1ccc(C(=O)Nc2ccccc2)nc1	-5	0	-8	-9	-5	1	x
O=C(Nc1nnc([C@@H]2C[C@H](O)[C@@H](CO)O2)s1)Nc1ccccc1C(F)(F)F	-2	0	-8	13	0	4	x
CCOC(=O)c1c(C)c(C#N)c2c3ccccc3ccn12	3	0	58*	-4	-2	2	17*
Cc1cccc(-c2nnc3sc(-c4ccccc4)nn23)c1	-8	-2	82*	-23	-2	-2	135*
CC(C)NC(=O)CCN1C(=O)c2ccccc2Sc2ncccc21	13	-1	-3	-1	-4	1	x
COc1cc(-c2cc(C(=O)Nc3cccc(S(=O)(=O)N(C)C)c3)c3ccccc3n2)cc(OC)c1OC	3	0	15*	5	-1	1	-9
COC(=O)c1ccc(S(=O)(=O)NCCSc2nnc3c4ccccc4n(C)c3n2)cc1	x	x	29*	x	-4	x	18*
Cc1cccnc1NC(=O)c1cc2ccccc2oc1=O	-10	2	43*	15	-4	5	7
O=C(OC12CCCN(C1)/C(=C/c1cccc(Cl)c1)C2)c1cccc(F)c1 (stereo not drawn)	x	x	3	x	x	3	x
CCOC(=O)Cc1ccc(Nc2nc(NCCOC)nc3ccsc23)cc1	-8	2	2	4	-2	-9	x
Cn1c(=O)c2cc(S(=O)(=O)N3CCN(c4ccc(F)cc4)CC3)ccc2n(C)c1=O	x	x	-7	x	x	3	x
COC(=O)c1cc2c(c3c4cc(OC)ccc4n(S(=O)(=O)c4cccc(C)c4)c13)C(=O)N(Cc1ccc(C(F)(F)F)cc1)C2	2	1	18*	-9	x	-1	8
COC(=O)c1cccc(Cn2ccc3ccc(-c4ccc5ccn(C(=O)c6ccc(C)cc6)c5c4)cc32)c1	x	x	46*	x	x	11	64*	RORg DNA counter=>40
O=C(O)c1cccc2c1C(=O)c1ccccc1C2=O	-1	1	-8	-6	-3	3	x
c1ccc(Cn2ccc3ccc(-c4ccc5ccn(Cc6cccc(-c7ccsc7)c6)c5c4)cc32)cc1	x	x	31*	x	x	-4	17*
S=C(Nc1cccc(Cl)c1)OCCN1CCCC12CCC(c1ccccc1)CC2 (stereo not drawn)	x	x	1	x	x	-5	x
SMILES	ARFGAP1 inh	MsrA inhibitor	NR1D1 modulator	ASAP1 inh	bovine MsrA act	sPLA2-III inh	NR1D1 mod conf	others
CCOC(=O)CSc1nc2cc(C)ccc2cc1C#N	-12	2	3	3	-1	-5	x
O=C(NN1CCCCC1)c1cccc2ccccc12	0	0	3	4	-4	1	x
O=C(CCCn1c(=S)[nH]c2cc3c(cc2c1=O)OCO3)NCc1ccccc1Cl	-9	1	50*	12	-1	13	33*	RORg DNA counter=>40
COc1ccc(C=Cc2ccc3ccccc3n2)c(OC)c1	-3	2	20*	6	-1	-87	9
COc1ccc(-c2cnnn2-c2ccc(NC(=O)/C=C/c3ccc(OC)c(OC)c3)cc2)cc1	4	1	2	4	-4	-7	x
CCc1ccccc1NC(=O)c1nnn(CC(=O)Nc2cccc(C)c2C)c1N	-7	2	35*	-3	-6	-7	42*
COc1ccc(-c2csc(NC(=O)c3cccc(N4C(=O)CCC4=O)c3)n2)cc1OC	11	1	12	-2	-2	-3	x
Cc1cc(C)cc(C(=O)NC(=S)Nc2ccc(-c3cc4ccccc4oc3=O)cc2)c1	1	-1	70*	-4	1	14	36*
CN1CC=C(c2ccccc2)N(c2ccc(Br)cc2)C1=O	x	x	-2	x	x	-11	x
COc1cccc2c1C(=O)c1c(O)c3c(c(O)c1C2=O)C[C@@](O)(C(C)=O)C[C@@H]3O[C@H]1C[C@H](N)[C@H](O)[C@H](C)O1	-1	-1	28*!	5	-5	-115	-1
Cc1c(C#N)c(N)nc(Cl)c1C#N	-9	0	-5	2	-10	-1	x
CC1(Cc2ccccc2OC(F)(F)F)C(=O)Nc2ccc(OC(F)(F)F)cc21 (stereo not drawn)	18	0	73*	-6	-2	6	94*	RORg DNA counter=>40
CSCCC(C(=O)Nc1c(C)cccc1C)n1c(-c2cc(C)cs2)nc2ccccc21 (stereo not drawn)	4	1	13	-9	x	9	x
CCOC(=O)C(C)Sc1cc(CS(=O)(=O)c2ccccc2)nc(-c2ccccc2)n1 (stereo not drawn)	7	0	29*	-7	-1	-29	36*	RORg DNA counter=>40
CC(=O)Oc1cccc(C(=O)Nc2c[nH]c(=O)[nH]c2=O)c1	-12	0	1	-14	-7	-3	x

Source: PubChem
